The values below come from article PMC6427922 (Bioorganic & medicinal chemistry letters, 2018).

Each structure is given as a SMILES string. “Also recorded” adds a separate entry of the source. Where two headings read alike, the source gives them in different places.

Data set [1] addresses T1, hM1 (Homo sapiens, UniProt P11229).
T1 sequence (P11229 1-460): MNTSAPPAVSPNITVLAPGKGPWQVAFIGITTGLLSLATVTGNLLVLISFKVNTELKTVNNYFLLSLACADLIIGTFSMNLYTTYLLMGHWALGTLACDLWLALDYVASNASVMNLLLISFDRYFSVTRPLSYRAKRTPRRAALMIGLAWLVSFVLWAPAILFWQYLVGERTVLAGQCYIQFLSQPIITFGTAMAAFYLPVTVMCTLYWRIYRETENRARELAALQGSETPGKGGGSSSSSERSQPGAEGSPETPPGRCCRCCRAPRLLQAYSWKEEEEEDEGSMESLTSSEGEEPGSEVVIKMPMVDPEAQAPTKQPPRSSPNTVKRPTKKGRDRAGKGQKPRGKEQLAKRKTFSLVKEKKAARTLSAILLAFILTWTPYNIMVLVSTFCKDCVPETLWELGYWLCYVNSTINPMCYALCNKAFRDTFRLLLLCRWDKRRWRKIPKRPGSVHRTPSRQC
The data set is classed as cell-based. Conditions: for M1 PAM activity in words (relative to 14 or comparators): hM1-CHO. Put shortly:
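Calcium mobilization in CHO cells expressing human M1, with a fixed EC20 concentration of acetylcholine present. Read-outs are EC50, pEC50 and ACh Max. Values are means of three independent experiments, each run in triplicate. Fold changes are expressed against a racemic reference compound.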

Data set [2] is described as follows: Metabolite identification studies. The data set is classed as in vitro ADME.
In another data set the test system is NR1 knock-down mice. The conditions noted are these: cited from earlier work.
For data set [3] the following is noted: mice; cited from earlier work.
Data set [4] deals with cognitive deficits induced by risperidone. The conditions noted are these: cited from earlier work.
For data set [5] the following is noted: non-human primates; cited from earlier work.
The conditions of data set [6]: rats; cited from earlier work.
The test system of a further data set is M1. The conditions noted are these: cells and native systems; cited from earlier work.
The test system of another data set is M3. Conditions: read-out: M3 EC50; selectivity; cited from earlier work.
Another data set relates to M5. Conditions: read-out: M5 EC50; selectivity; cited from earlier work.
The subject of another data set is M2. The conditions noted are these: read-out: M2 EC50; selectivity; cited from earlier work.
Data set [7] addresses T1, hM1. Conditions: reference compound, racemate of 7; cited from earlier work.
A short description of data set [8]: Predicted hepatic clearance, human. The format is in vitro ADME.
A further data set concerns M4. The conditions noted are these: read-out: M4 EC50; selectivity; cited from earlier work.

Regarding `O=C(N[C@H]1CCC[C@@H]1O)C1CN(Cc2ccc(-n3cccn3)cc2)c2ccccc2O1` (some centres unmarked) [25b], the “M1 PAM activity in words (relative to 14 or comparators)” value on hM1 [1] is given as “comparable activity”.

Regarding `O=C(NC1CCOCC1)C1CN(Cc2ccc(-n3cccn3)cc2)c2ccccc2O1` (centres unmarked) [25d], the “Fold loss in M1 PAM activity on deletion of the hydroxyl group on the pyran ring” value at hM1 [1] (relative to pyran homolog 25c) is ~ 34 fold.

With `NC1CCCCC1NC(=O)C1CN(Cc2ccc(-n3cccn3)cc2)c2ccccc2O1` (centres unmarked) [25e], the “M1 PAM activity in words (relative to 14 or comparators)” value on hM1 [1] was “retained reasonable M1 PAM activity”.

As to `O=C(N[C@H]1CCCCC1=O)C1CN(Cc2ccc(-n3cccn3)cc2)c2ccccc2O1` (some centres unmarked) [25f], on hM1 [1], the “M1 PAM activity in words (relative to 14 or comparators)” value is on record as “retained reasonable M1 PAM activity”.

For `O=C(Nc1ncccc1O)C1CN(Cc2ccc(-n3cccn3)cc2)c2ccccc2O1` (centres unmarked) [25j], on hM1 [1], the “M1 PAM activity in words (relative to 14 or comparators)” value is “equipotent to 14”. The Route of metabolism result in data set [2] is reported as “amide hydrolysis by esterases liberating 27”.

As for `Cn1nccc1-c1ccc(CN2CC(C(=O)N[C@H]3CCCC[C@@H]3O)Oc3ccccc32)cn1` (some centres unmarked) [28 k], on hM1 [1], the “M1 PAM activity in words (relative to 14 or comparators)” value is “active”.

For the compound `O=C(N[C@H]1CCCC[C@@H]1O)C1CN(Cc2ccc(-n3cccc3)nc2)c2ccccc2O1` (some centres unmarked) [28j], the “M1 PAM activity in words (relative to 14 or comparators)” value at hM1 [1] is on record as “increase in M1 PAM potency”.

In the case of `Cn1cc(-c2ccc(Cn3cc(C(=O)N[C@H]4CCCC[C@@H]4O)c4c(F)cc(F)cc43)cn2)cn1` [compound 6], in the data set with NR1 knock-down mice, the “Efficacy in NR1 knock-down mice” value is on record as “robust efficacy”.

As for `O=C(N[C@H]1CCCC[C@@H]1O)[C@H]1CN(Cc2ccc(-n3cccn3)cc2)c2ccccc2O1` [compound 7], the Cholinergic toxicity entry in data set [3], in data set [5] and in [6] was “devoid of cholinergic toxicity” each time. Moreover, the “Reversal of cognitive deficits induced by atypical antipsychotics” value in [4] is reported as “reverse the cognitive deficits induced by atypical antipsychotics”. The M1 agonism result in the data set with M1 is on record as “devoid of M1 agonism; also recorded: devoid of agonist activity in native systems”.

Turning to `O=C(N[C@H]1CCCC[C@@H]1O)C1CN(Cc2ccc(-n3cccn3)cc2)c2ccccc2O1` (some centres unmarked) [compound 14], the EC50 in the data set on M3, in the data set with M5, with M2 and in the data set on M4 was > 30 µM each time. Moreover, the “M1 pEC50” value on hM1 [7] is given as 6.10 ± 0.13. Further, in data set [8], the “Predicted hepatic clearance CLhep, human” value is 11.1 mL/min/kg. For the same compound, the Route of metabolism result in data set [2] is listed as “P450-mediated debenzylation to afford 26”.

Turning to `O=C(N[C@H]1CCCC[C@@H]1O)C1Cc2ccccc2N(Cc2ccc(-n3cccn3)cc2)C1` (some centres unmarked) [compound 15], on hM1 [1], the “M1 PAM activity in words (relative to 14 or comparators)” value is “essentially equipotent to 14”.

As to `O=C(N[C@H]1CCCC[C@@H]1O)C1CN(Cc2ccc(-n3cccn3)nc2)c2ccccc2O1` (some centres unmarked) [compound 18], the “M1 PAM activity in words (relative to 14 or comparators)” value at hM1 [1] is given as “equipotent to 14”.

Take `O=C(N[C@H]1CCCC[C@@H]1O)C1CN(Cc2ccc(-n3cccn3)cc2)c2c(F)cccc2O1` (some centres unmarked) [compound 21]: on hM1 [1] (relative to 14), the “Fold decrease in M1 PAM activity relative to 14” value is ~ 3 fold.

With `O=C(N[C@H]1CCCC[C@@H]1O)C1CN(Cc2ccc(-n3cccn3)cc2)c2cc(F)ccc2O1` (some centres unmarked) [compound 22], the “Fold increase in M1 PAM potency relative to 14” value at hM1 [1] (relative to 14) is listed as ~ 3 fold.

As to `O=C(N[C@H]1CCCC[C@@H]1O)C1CN(Cc2ccc(-n3cccn3)cc2)c2cccc(F)c2O1` (some centres unmarked) [compound 24], the “Fold increase in M1 PAM potency relative to 14” value on hM1 [1] (relative to 14) is given as ~7 fold.

What is called EC50 is the midpoint of the concentration-response curve.
